For series [1], the system named is Aorta. The series is described as follows: Vasorelaxant activity in Wistar rat endothelium-denuded thoracic aortic rings assessed as inhibition of phenylephrine-induced contraction. In kind it is functional, tissue-based.
Series [2] concerns Aorta. Put plainly: Vasorelaxant activity in Wistar rat endothelium-intact thoracic aortic rings assessed as inhibition of phenylephrine-induced contraction. In kind it is functional, tissue-based.
For series [3], the system named is Aorta. The series is described as follows: Vasorelaxant activity in Wistar rat endothelium-intact thoracic aortic rings assessed as inhibition of phenylephrine-induced contraction at 200 uM. In kind it is functional.
Series [4] relates to Aorta. The series is described as follows: Vasorelaxant activity in Wistar rat endothelium-denuded thoracic aortic rings assessed as inhibition of phenylephrine-induced contraction at 200 uM. In kind it is functional, tissue-based.
Series [5] in a line: Cytotoxicity against rat A7r5 cells assessed as reduction of cell viability at 50 uM after 24 hrs by MTT assay. Type of series: cell-based. As to conditions: a7r5, 24 h. In short, it runs like this:
(§1)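 A7r5 embryonic rat aorta smooth muscle cells seeded at 20 × 10^3/cm^2 and incubated overnight. Compounds added with DMSO (1%) for 24 h; untreated cells served as negative control. MTT solution (5 mg/ml in PBS) added, 2 h at 37 C, absorbance read at 540 nm. Viability = A(treatment)/A(negative control) × 100%. Mean ± S.E.M of at least 5 experiments.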

A short description of series [6]: Cytotoxicity against rat A7r5 cells assessed as reduction of cell viability at 25 uM after 24 hrs by MTT assay. Type of series: cell-based. As to conditions: a7r5, 24 h. In short, it runs like this:
as §1

Series [7] relates to Aorta. The series is described as follows: Vasorelaxant activity in Wistar rat endothelium-denuded thoracic aortic rings assessed as inhibition of phenylephrine-induced contraction relative to endothelium-intact thoracic aortic rings in presence of 1 uM of acetylcholine. In kind it is functional.

Calls of active or inactive are those of the source. The rule behind the calls is not given here.

As for `Cn1c(=O)c2c(Cl)cccc2c(=O)n1CCBr`, the EC50 (commonly the concentration that produces a half-maximal response) is 32.5 µM in the series with Aorta [1] and 7.35 µM in the series with Aorta [2].
In the case of `Cn1c(=O)c2c(Cl)cccc2c(=O)n1CCCN=[N+]=[N-]`, the EC50 is 11.7 µM with Aorta [1] and 2.33 µM in the series on Aorta [2].
In the case of `Cn1c(=O)c2cccc(Cl)c2c(=O)n1CCN`, the inhibition (in general, the share of the control response that was lost under treatment) at 200 µM in the series with Aorta [3] was 50%. Moreover, the inhibition result with Aorta [4] is “inactive”.
The like results for `Cn1c(=O)c2ccccc2c(=O)n1CCCN` were, in that order, 50% and “inactive”.
On to `Cn1c(=O)c2cccc(Cl)c2c(=O)n1CCCBr`, for which the EC50 with Aorta [1] turned out to be 6.71 µM; in the series with Aorta [2], 3.36 µM.
In the same order, the values of `Nc1cc(-c2ccncc2)c[nH]c1=O` [INAMRINONE] are 28 µM and 17 µM.
Regarding `Cn1c(=O)c2cccc(Cl)c2c(=O)n1CCCN`, the concentration giving a half-maximal response (EC50) in the series on Aorta [2] stood at 44.7 µM. Moreover, the inhibition entry with Aorta [4] was “inactive”.
As for `Cn1c(=O)c2ccccc2c(=O)n1CCNC(=O)OC(C)(C)C`, the EC50 came to 14.6 µM with Aorta [1] and 2.44 µM in the series on Aorta [2].
On to `Cn1c(=O)c2ccccc2c(=O)n1CCN=[N+]=[N-]`, for which the EC50 in the series with Aorta [1] is 15.9 µM; with Aorta [2], 10 µM.
Consider `CN1C(=O)CN=C(c2ccccc2)c2cc(Cl)ccc21` [DIAZEPAM], for which the EC50 amounted to 77.2 µM with Aorta [1] and 69 µM in the series with Aorta [2].
The like results for `Cn1c(=O)c2ccccc2c(=O)n1CCBr` were, in that order, 8.46 µM and 1.7 µM.
For the molecule `Cn1c(=O)c2c(Cl)cccc2c(=O)n1CCCNC(=O)OC(C)(C)C`, the EC50 came out at 4.85 µM with Aorta [1] and 2.15 µM with Aorta [2]. Moreover, the Activity entry in series [5] is given as “Toxic”; in series [6] it was “Non-toxic”.
Take `Cn1c(=O)c2cccc(Cl)c2c(=O)n1CCCNC(=O)OC(C)(C)C`: the EC50 was found to be 18.2 µM in the series with Aorta [1] and 4.78 µM in the series with Aorta [2]. For the same molecule, the values for the Activity entry in series [5] and in series [6] were “Toxic” and “Non-toxic”, respectively.
For the molecule `NNc1nncc2ccccc12` [HYDRALAZINE], the results for the half-maximal effective concentration (EC50) in the series on Aorta [1] and in the series on Aorta [2] were 1320 µM and 1180 µM, respectively.
Consider `Cn1[nH]c(=O)c2cccc(Cl)c2c1=O`, for which the inhibition entry in the series on Aorta [3] and with Aorta [4] was “inactive” each time.
Consider `Cn1c(=O)c2cccc(Cl)c2c(=O)n1CCBr`, for which the EC50 was determined as 20.2 µM with Aorta [1] and 7.95 µM in the series with Aorta [2].
The like results for `Cn1c(=O)c2c(Cl)cccc2c(=O)n1CCN=[N+]=[N-]` were, in that order, 13.1 µM and 4.12 µM.
As to `Cn1c(=O)c2cccc(Cl)c2c(=O)n1CCNC(=O)OC(C)(C)C`, the EC50 in the series on Aorta [1] is 13.3 µM; in the series on Aorta [2], 3.45 µM. The Activity result in series [5] is “Toxic”; in series [6], “Non-toxic”.
Consider `Cn1c(=O)c2c(Cl)cccc2c(=O)n1CCCBr`, for which the EC50 is 27.2 µM in the series with Aorta [1] and 6.61 µM with Aorta [2].
For the molecule `Cn1c(=O)c2cccc(Cl)c2c(=O)n1CCN=[N+]=[N-]`, the EC50 in the series on Aorta [1] was found to be 13.2 µM; in the series on Aorta [2] it was 6.35 µM.
Turning to `Cn1[nH]c(=O)c2c(Cl)cccc2c1=O`, the inhibition result in the series with Aorta [3] and in the series on Aorta [4] was “inactive” each time.
Consider `Cn1[nH]c(=O)c2ccccc2c1=O`, for which the inhibition entry with Aorta [3] and in the series with Aorta [4] was “inactive” in each case.
As to `Cn1c(=O)c2ccccc2c(=O)n1CCCN=[N+]=[N-]`, the EC50 with Aorta [1] amounted to 3.71 µM; in the series on Aorta [2], 2.35 µM.
For the molecule `Cn1c(=O)c2c(Cl)cccc2c(=O)n1CCNC(=O)OC(C)(C)C`, the EC50 in the series with Aorta [1] was determined as 5.57 µM; with Aorta [2], 2.53 µM. In addition, the values for the Activity entry in series [5] and in series [6] were “Toxic” and “Non-toxic”, respectively.
Consider `Cn1c(=O)c2ccccc2c(=O)n1CCN`, for which the inhibition at 200 µM in the series with Aorta [3] worked out at 50%. Besides, the inhibition result in the series with Aorta [4] is “inactive”.
Turning to `Cn1c(=O)c2cccc(Cl)c2c(=O)n1CCCN=[N+]=[N-]`, the EC50 in the series on Aorta [1] worked out at 7.44 µM; in the series on Aorta [2], 4.31 µM. In addition, the figures for the Activity entry in series [5] and in series [6] were “Toxic” and “Non-toxic”, respectively.
In the case of `Cn1c(=O)c2c(Cl)cccc2c(=O)n1CCCN`, the EC50 in the series with Aorta [1] is 30.2 µM; with Aorta [2] it was 8.51 µM. The “inhibition (INH)” value in the series with Aorta [7] is 53.6%.
Turning to `Cn1c(=O)c2ccccc2c(=O)n1CCCNC(=O)OC(C)(C)C`, the EC50 in the series on Aorta [1] was 23.6 µM; with Aorta [2] it was 3.96 µM.
In the same order, the values of `Cn1c(=O)c2ccccc2c(=O)n1CCCBr` are 15.5 µM and 3.1 µM.
Consider `Cn1c(=O)c2c(Cl)cccc2c(=O)n1CCN`, for which, in the series with Aorta [2], the EC50 amounted to 48.7 µM. Besides, the inhibition entry in the series on Aorta [4] is “inactive”.

(Values after ChEMBL document CHEMBL3286337, “Synthesis, biological evaluation and structure-activity relationships of new phthalazinedione derivatives with vasorelaxant activity” (Eur J Med Chem, 2014).)
